A selection: hits, their analogues and other compounds. The true share with any hit is near 0.91%.
Arbovirus inh: antivirals against arbovirus infection, primary screen, cell-based, full library, 10K replicate subset; inhibition, % at 10 µM; hit rate 0.37% among 200,000; arbovirus infection cell-based antiviral screen; in the data active means inhibition above about 30%
Pf gamet viab: late stage P. falciparum gametocyte viability inhibitors, primary screen, ATP luminescence, HTS; P. falciparum stage V gametocytes, 24 h; inhibition, % at 10.9 µM; hit rate 0.065% among 150,000;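 active means inhibition above the mean plus 3 SD of compounds within the control limits, set per campaign, cut at about 38% in these data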;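 further: 0% = DMSO wells and 100% = medium only without gametocytes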
Hep lipid drop: inhibitors of hepatocyte lipid droplet formation, primary screen, imaging, high-throughput imaging, BODIPY stain; AML12 mouse hepatocytes, oleate lipid droplets; inhibition, % at 6.5 µM; hit rate 0.4% among 240,000; AID 1656, 2009;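 active means lipid droplet intensity inhibited by at least 50%, with more than 500 cells counted; inconclusive means wells with under 300 cells, treated as cytotoxic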
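Assay system: AML12 mouse liver cells | Compound: 6.5 µM single-point dosing | Schedule: Overnight exposure | Technique: Fluorescence imaging, 20x objective, two fields per well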
zVAD death inh: inhibitors of zVAD-triggered necroptosis, primary screen, L929 cells; L929 zVAD necroptosis rescue, ATP luminescence, 24 h; with zVAD 60 µM; hit rate 0.38% among 220,000; viability rescue, % at 10 µM;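 active means activation, scaled between plate controls, above about 75%, limit read from the data; inactive means activation under that limit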;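 further: 0% = zVAD with DMSO and 100% = DMSO alone without zVAD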
TNF necrop inh: inhibitors of TNF-alpha triggered necroptosis, primary screen, cell-based, Jurkat FADD-/-, single concentration; Jurkat FADD-/- TNF necroptosis rescue, ATP luminescence, 24 h; 0 = TNF only, 100 = no-TNF cells; activation (protection from cell death), % at 10 µM; hit rate 0.068% among 220,000; AID 463075, 2010;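 active means activation, meaning protection from cell death, of at least 50% relative to plate controls; inactive means activation below 50%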;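 further: necroptosis triggered by 40 ng/mL TNF-alpha added together with compound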
Starred values were filed as active, the others as inactive; ? = inconclusive; / = no result given.

SMILES	Arbovirus inh	Pf gamet viab	Hep lipid drop	zVAD death inh	TNF necrop inh
CSc1ccc(NC(=O)c2cccnc2)cc1C#N	8	-5	9	1	0
CCn1ncc(C2=NOC(C(=O)NCC(C)C)C2)c1C (configuration not stated)	0	/	2	0	-1
O=C(Nc1cnccn1)c1cccc(C(F)(F)F)c1	2	-10	0	2	0
O=C1NC(=O)C2(CCCc3ccccc32)N1 (configuration not stated)	/	/	0	/	/
CCN(CC(=O)NCc1ccc(F)cc1)C(=O)c1cccnc1SC	/	/	-24	/	/
Cc1cc(N)n(-c2ccc(C(=O)O)cc2)n1	-2	7	5	0	1
CCOc1ccc(CCNC(=O)CSc2nnnn2C)cc1OCC	2	6	0	1	1
Cc1ccc2c(c1)c1c(n2CC(O)Cn2c(C)nc3ccccc32)C(=O)CCC1 (configuration not stated)	37*	/	-8	0	-2
COc1cc(/C(C)=N/NC(=O)CN2CCN(S(=O)(=O)c3ccc(C)cc3)CC2)ccc1O	/	39*	2	-1	3
CCCCc1nn2c(N)c(/C=C3\C=Nc4ccccc43)c(=O)nc2s1	33*	/	-85	1	3
COc1cccc(C(=O)Nc2cccc(C(=O)NC3=NN(c4c(Cl)cc(Cl)cc4Cl)C(=O)C3)c2)c1	34*	5	-1	0	-1
COC(=O)c1ccc(COc2ccc(F)cc2)o1	/	/	61*	/	/
CCOc1ccc(S(=O)(=O)N2CCCC2)cc1	-3	40*	1	1	0
COC(=O)c1ccccc1NC(=O)C1CCN(C(=O)c2cc(OC)c(OC)c(OC)c2)CC1	124*	/	/	1	1
O=C(NCCCO)Nc1ccc2nc(-c3ccco3)c(-c3ccco3)nc2c1	33*	/	-2	0	-2
COc1ccccc1CNC(=O)CCCNC(=O)c1ccc(Cl)cc1	/	/	-16	/	/
CNc1ccccc1C(C)(C)c1cc(-c2cccc(OC)c2)no1	32*	16	-35	-1	-8
N#Cc1c(C(F)(F)F)cc(-c2cccc(Cl)c2)[nH]c1=O	42*	4	0	1	-2
O=Cc1cn(-c2ccccc2)nc1-c1cc2c(ccc3ccccc32)oc1=O	2	/	-4	1	-1
O=C(CSc1nnc2ccccn12)c1ccc(Cl)cc1	8	4	5	0	0
COC(=O)c1c(-c2ccccc2)csc1N1C(=O)Nc2ccccc2N1O	36*	0	28	0	-2
Cc1cccc(OCC(=O)Nc2cccc(C(=O)Nc3ccccc3C(=O)O)c2)c1	55*	/	-2	0	1
COc1cccc(-n2ccn(CC(=O)NCCc3ccccc3)c(=O)c2=O)c1	/	/	2	/	/
O=C(Nc1cccc(Cl)c1)NC1CC2CCC(C1)N2Cc1cccs1 (configuration not stated)	-9	/	1	21	5
COc1cc(NC(C)=O)ccc1NC(=O)c1cc2ccccc2o1	/	-1	/	/	/
SMILES	Arbovirus inh	Pf gamet viab	Hep lipid drop	zVAD death inh	TNF necrop inh
COc1ccc(Cl)cc1NC(=O)C1COc2ccccc2O1 (configuration not stated)	32*	12	1	0	1
COc1ccc(-n2c(C)nc3sc4c(c3c2=O)CCCC4)cc1	0	/	-1	8	89*
O=C(O)c1cc(N/N=C/c2ccc(OCc3ccccc3)cc2)ccc1Cl	39*	/	10	4	0
COc1ccc(C=O)cc1CSc1ncccc1C(=O)O	/	/	24	/	/
COc1ccccc1N1CCN(C(=O)CCNS(=O)(=O)c2cc(Br)cnc2N)CC1	/	/	-2	/	/
Cc1cc(Nc2nn(C)c(N)c2C#N)ccc1F	0	-2	-2	0	1
Cc1ccc2ccc(C(Nc3cccc(C(F)(F)F)c3)c3cccnc3)c(O)c2n1 (configuration not stated)	5	39*	3	0	2
O=Cc1cn(-c2ccccc2)nc1-c1cc2cc(O)ccc2oc1=O	33*	-24	5	-1	-3
CC(NC(=O)c1cccs1)c1nnc(SCc2ccc(Cl)cc2Cl)n1C (configuration not stated)	77*	-6	0	1	-1
O=C(CSc1nccc(=O)[nH]1)N1N=C2/C(=C/c3ccco3)CCCC2C1c1ccco1 (configuration not stated)	49*	-5	13	4	1
COc1ccc(CN(C(=O)c2oc3ccccc3c2C)C2CCS(=O)(=O)C2)cc1OC (configuration not stated)	87*	/	-1	0	0
CNc1ncc(C(=O)c2ccccc2)s1	-3	3	/	4	5
C/C(Cl)=C/CN1C(=O)C2C3C=CC(C3)C2C1=O (configuration not stated)	-3	-31	-1	4	68*
C=CCn1c(N)c(C(=O)NCc2cccnc2)sc1=S	77*	0	/	0	1
O=C(CSCc1ccccc1)Nc1cccc(C(=O)Nc2ccccc2C(=O)O)c1	31*	/	/	1	-1
Cc1ccccc1N=C/C=C1/C=C(c2ccccc2)OC(C)(C)O1	23	-2	0	2	-6
Cc1ccc(-n2nc3c(=O)n(C(C)C(=O)NC4CC4)nc(C)c3c2C)cc1 (configuration not stated)	/	/	-2	/	/
O=C1CC(c2ccc(Br)cc2)NC(c2ccc(Br)cc2)C1c1ccccc1 (configuration not stated)	45*	/	-14	2	2
CCc1cccc(C)c1NC(=O)CN(C)Cc1ccc(Br)cc1	42*	-11	-39	1	1
COc1ccccc1/C=C/C1(C(=O)NC2CCCC2)CC(=O)N1c1ccc(C)cc1 (configuration not stated)	-4	16	24	-1	-6
C=CCn1c(CNC(=O)c2cccs2)nnc1SCc1ccc(Cl)cc1Cl	63*	12	7	0	-1
O=C(NCC1CCN(S(=O)(=O)c2ccccc2)CC1)Nc1ccccc1	/	-27	-19	0	3
Cc1ccc(CCNC(=O)C2CCN(S(=O)(=O)c3ccc4nc5c(c(C(=O)O)c4c3)CCCC5)CC2)cc1	/	/	-17	/	/
COc1ccccc1NC(=O)COC(=O)c1ccccc1OCC(=O)Nc1ccc(SC(F)F)cc1	-9	-12	-5	2	2
Cc1cc2c(cc1C)C(c1cccc([N+](=O)[O-])c1)CC(=O)N2 (configuration not stated)	-9	51*	-8	0	0
C[C@@]12C(=O)N(Cc3ccc(F)cc3)CC(=O)N1[C@H]1c3cc(Cl)ccc3OC[C@@H]1[C@@H]2c1ccccc1	/	-25	/	/	/
CCn1c(O)c(N=NC(=O)CNc2cccc(C)c2)c2ccccc21	-16	/	-4	1	2
O=C(NC(=S)Nc1ccccn1)c1ccccc1	/	/	61*	-1	-8

From PubChem BioAssay
